# 5HT1E ag: 5-HT1E receptor agonists, primary screen, cell-based, HTS; 5-hydroxytryptamine receptor 1E (Homo sapiens), P28566; CHO 5-HT1E Ga15 NFAT-bla reporter, FRET; 0% DMSO wells, 100% control agonist wells; activation, % at 6 µM; actives 0.69% (n = 65,000); AID 574, 2007;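 active = activation above a set limit, the screen-wide mean activation plus 3 SD, cut at about 8.5% in these data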;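 note: 100% = positive control agonist at 1 µM giving full maximal response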
# 5HT1a ag: human 5-HT1a receptor agonists, primary screen, cell-based, CHO, Ga15 NFAT-bla reporter | CHO 5-HT1a Ga15 NFAT-bla reporter, FRET ratio; 0% basal, 100% maximal reference agonist | AID 567, 2006 | actives 0.56% (n = 65,000) | 5-hydroxytryptamine receptor 1A (Homo sapiens), P08908 | activation, % at 10 µM;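 active = activation above the screen-wide mean activation plus 3 SD, cut at about 19% in these data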;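 note: 0% = DMSO wells and 100% = 5-CT at EC100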
# 5HT1a antag: human 5-HT1a receptor antagonists, primary screen, cell-based, CHO, Ga15 NFAT-bla reporter; CHO 5-HT1a Ga15 NFAT-bla reporter, antagonist mode; inhibition, % at 10 µM; actives 0.68% (n = 62,000); AID 612, 2007;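 active = inhibition above the mean of all tested compounds plus 3 SD, cut at about 43% in these data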;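 note: receptor stimulated by 5-CT agonist at 100 nM near EC80; beta-lactamase reporter measured by ratiometric fluorescence of a cleavable substrate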
# S1P3 ag: human S1P3 receptor agonists, primary screen, cell-based, primary and confirmation, NFAT-BLA reporter | S1P3 NFAT-BLA reporter cells, agonism, FRET ratio; relative to 1 µM S1P, basal subtracted | activation, % at 4.5 µM | actives 0.1% (n = 60,000);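 active = activation above the screen-wide mean plus 3 SD, cut at about 4.5% in these data, passing the limit was not always enough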
# Target sequence (Q99500 whole entry, looked up): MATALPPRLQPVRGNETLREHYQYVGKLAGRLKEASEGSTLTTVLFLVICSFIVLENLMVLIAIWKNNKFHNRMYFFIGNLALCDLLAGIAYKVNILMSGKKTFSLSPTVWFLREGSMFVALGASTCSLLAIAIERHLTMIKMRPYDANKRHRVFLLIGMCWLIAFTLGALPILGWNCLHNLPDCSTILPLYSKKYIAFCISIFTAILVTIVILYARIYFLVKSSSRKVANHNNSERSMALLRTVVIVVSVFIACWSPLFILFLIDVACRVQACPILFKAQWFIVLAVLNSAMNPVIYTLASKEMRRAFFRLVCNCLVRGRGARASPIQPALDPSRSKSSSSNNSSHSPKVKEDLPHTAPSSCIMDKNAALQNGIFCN
#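 Material: Human S1P3 NFAT-BLA reporter CHO cells | Incubation: Overnight plating, 4 h compound 37 °C, 2 h substrate RT | Signal: FRET β-lactamase substrate fluorescence, excitation 405 nm, 460/535 nm emission ratio, background-subtracted | Compound: 4.5 µM final, single dose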
# 5HT1E antag: 5-HT1E receptor antagonists, primary screen, cell-based, HTS; CHO 5-HT1E Ga15 NFAT-bla reporter, FRET, antagonist; AID 571, 2007; actives 0.99% (n = 65,000); inhibition, % at 6 µM;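 active = inhibition above a set limit, the mean inhibition across every tested compound plus 3 SD, cut at about 29% in these data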;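 note: signal is the 460 over 535 nm emission ratio of beta-lactamase substrate; 0% = agonist plus DMSO wells and 100% = wells without agonist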
# S1P1 ag-PAM: S1P1 agonists and agonism potentiators, primary screen, cell-based, primary and confirmation screens, CRE-bla reporter; Sphingosine 1-phosphate receptor 1 (Homo sapiens), P21453; AID 449, 2006; S1P1 CRE-bla cells, forskolin, beta-lactamase FRET, potentiator mode; S1P1 agonist co-added at EC20, 2 nM; 100% = saturating reference agonist, 0% = basal; activation, % at 9.5 µM; actives 0.57% (n = 56,000);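 active = activation above a cutoff set at the mean activation of all tested compounds plus 3 SD, cut at about 54% in these data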;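 note: forskolin at 4 µM as EC80 and the EC20 agonist is SEW2871; 100% = SEW2871 at its EC100 plus forskolin at EC80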
# * hit, by the source's call; x = not tested or not shown. Most compounds without a hit are left out; they make up all but 2.9% or so of the library.
SMILES,5HT1E ag,5HT1a ag,5HT1a antag,S1P3 ag,5HT1E antag,S1P1 ag-PAM
Cc1cc(C)c(S(=O)(=O)Nc2ccc(OCC(=O)O)cc2)c(C)c1,-1,0,-15,-1,-17,1
COc1cc(Cn2c(-c3nonc3N)nc3ccccc32)ccc1C,-1,-5,64*,-2,52*,31
C=C(C)COc1ccc(-c2[nH]ncc2-c2ccc(OC)c(OC)c2)c(O)c1,1,0,40,-1,37*,-14
COc1cc(S(=O)(=O)N2CCN(C)CC2)c(OC)cc1Br,0,-2,x,1,-4,6
CCCCCC(=O)N(O)C1CC(=O)N(c2ccccc2)C1=O (stereo not drawn),0,-4,3,0,12,7
CCOC(=O)c1ccc2c(c1)nc(SCC(=O)N1CCCCC1)n2CC,0,-1,1,-1,10,15
CCOC(=O)c1[nH]c2c(c1C)C(=O)CC(c1ccc(F)cc1)C2 (stereo not drawn),0,2,16,-2,58*,30
Cc1sc2nc(C(C)Nc3ccccc3N3CCOCC3)[nH]c(=O)c2c1C (stereo not drawn),0,0,1,0,-8,-18
CCOC(=O)N1CCC(Nc2c(NCCCN(CC)c3cccc(C)c3)c(=O)c2=O)CC1,22*,-2,-16,-1,-8,-8
Cc1ccccc1COc1ccc(/C(O)=C2/C(=O)C(=O)N(CCCn3ccnc3)C2c2ccco2)cc1 (stereo not drawn),0,-1,x,-4,-9,2
COc1ccc(C2=NOC(C(=O)Nc3cc(Br)ccc3O)C2)cc1OC (stereo not drawn),1,2,10,0,37*,-17
Cc1ccc(NC(=O)C2CCCN2S(=O)(=O)c2ccc(F)cc2)c(C)c1 (stereo not drawn),0,-2,-5,0,-12,x
Cc1cc(C)c2c(CC(=O)Nc3nccs3)coc2c1,0,-2,4,-1,-9,-16
[N-]=[N+]=CC(=O)c1ccnc(C(=O)C=[N+]=[N-])c1,0,0,x,-3,1,6
COC(=O)CCSCc1cn2cc(Cl)ccc2n1,-1,-5,-5,-1,-1,-8
CCOC(=O)N1CCC(NC(=O)c2ccc(CS(=O)(=O)c3c(Cl)cccc3Cl)o2)CC1,2,0,-3,1,-3,5
CCc1ccc(S(=O)(=O)NCc2csc(-c3ccccc3)n2)s1,-1,-1,-12,0,-6,6
O=c1[nH]c(CN2CCN(Cc3ccc4c(c3)OCO4)CC2)nc2sc3c(c12)CCC3,0,-1,6,1,1,-17
Cc1cc(NC(=O)COC(=O)c2ccc(S(=O)(=O)N3CCCc4ccccc43)cc2)no1,-1,-4,11,-1,32*,-7
O=C(c1c(Cl)nc2sccn12)N1CCN(c2cccc(Cl)c2)CC1,-1,-3,24,x,42*,x
COc1ccc2c(c1)c1nnc(SC)nc1n2C,17*,2,4,1,13,-52
O=c1[nH]cnc2cc(-c3ccccc3)sc12,0,-1,x,-3,8,10
CCn1c(CN2CCN(C(=O)c3ccco3)CC2)nc2c1c(=O)n(C)c(=O)n2C,1,-4,-6,-1,-2,-16
Cc1ccc(C2c3c(oc4ccccc4c3=O)C(=O)N2c2nnc(C(C)C)s2)o1 (stereo not drawn),2,-1,1,-1,32*,-13
CC1CCc2nc(NC(=O)CSc3nc4ccccc4o3)sc2C1 (stereo not drawn),0,-3,-3,0,-4,76*
SMILES,5HT1E ag,5HT1a ag,5HT1a antag,S1P3 ag,5HT1E antag,S1P1 ag-PAM
COc1cc2c(cc1NC(=O)CCCN1C(=O)CCC1=O)oc1ccccc12,0,11,-8,-1,-2,-6
COc1cccc(NC(=O)c2nc3ncccn3n2)c1,-2,-1,-7,-1,-2,19
c1ccc(-c2cccc(-c3ccccn3)n2)nc1,-2,-2,59*,-2,45*,-5
C=CCn1c(N)c(C(=O)Nc2ccccc2)c2nc3ccccc3nc21,6,27*,x,4,1,-60
Cc1ccc(C(C)C)c(OCc2nc(-c3nonc3N)no2)c1,0,1,-22,17*,22,92*
CCCCS(=O)(=O)/C=C\C1C2C=CC(C2)C1S(=O)(=O)CCCC (stereo not drawn),0,-2,2,-1,6,-17
COc1ccc(OC)c(C(O)c2coc3ccc(O)c(CN4CCOCC4)c23)c1 (stereo not drawn),0,1,x,-1,4,-15
CC(C)=CCC(C)(C)CNC(=O)NC1CCCCC1,-1,-2,x,-2,99*,10
CCC(C)(C(=O)NC1CCCC1)N(Cc1cccs1)C(=O)Cc1cccs1 (stereo not drawn),-1,0,59*,x,8,x
c1ccc2c(CC3=NCCN3)cccc2c1,9.2*,4,x,-1,-19,-2
COc1ccccc1N1CCN(Cc2ccc(OC)c(OC)c2OC)CC1,31*,4,62*,-2,-1,-23
CNC(=O)c1cc2c(=O)n3cccc(C)c3nc2n(C(C)C)c1=N,2,8,-16,1,3,-39
CC(=O)NCc1ccc(-c2csc(N)n2)s1,14*,-3,-12,1,-9,-12
COc1nc(OC)nc(N2CCC(C(=O)Nc3cccc4c3CCCC4)CC2)n1,0,22*,0,0,1,-2
Cc1cccc(-n2cnc3cc(C(=O)N4CCCCC4)ccc32)c1,0,45*,-7,x,-5,x
CCn1c(SCC(=O)Nc2nc3ccc(OC)cc3s2)nc2c1c(=O)n(C)c(=O)n2C,0,5,-15,-1,2,-44
c1ccc(Cn2nnc3c(Nc4ccc5c(c4)OCO5)nc(C4CC4)nc32)cc1,2,22*,20,-1,0,39
CN(C)CCNC(=O)c1c(O)c2c([nH]c1=O)CCCC2,11*,-2,-9,-2,-6,-4
O=c1c2ccccc2nnn1CSc1nnc2sc3ccccc3n12,0,-1,10,1,-5,-9
CCN1CCN(S(=O)(=O)c2ccc(S(=O)(=O)N(CC)Cc3ccccc3)cc2)CC1,-2,0,-9,-1,-18,6
CCOC(=O)c1c(C)[nH]c(C(=O)OC/C(O)=C(\C#N)c2nc3ccccc3[nH]2)c1C,3,0,6,1,49*,-18

# From PubChem
